In ChEMBL document CHEMBL4118218, “Elucidating the inhibition of peptidoglycan biosynthesis in Staphylococcus aureus by albocycline, a macrolactone isolated from Streptomyces maizeus” (Bioorg Med Chem, 2018):
≈ marks a conversion by molar mass, not a printed value. Calls of active or inactive are those of the source. No cut-off for these calls is given here.

What was measured:
Staphylococcus aureus [1] = assay: Antibacterial activity against vancomycin-resistant Staphylococcus aureus isolate 1 after 16 hrs by broth micro dilution method; assay type: functional; details: isolate 1, 16 h
How it was run: (§1)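 Mueller-Hinton broth microdilution. Bacteria were grown overnight at 37 °C with shaking, diluted 1:100 and grown to mid-exponential phase. About 3 × 10^5 CFU per well went into MH with test compound (0–256 μg/mL) in DMSO vehicle. Plates were incubated at 37 °C for 16 h. MIC was the lowest concentration without growth visible by eye; three independent assays.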

Staphylococcus aureus [2] = assay: Antibacterial activity against vancomycin-resistant Staphylococcus aureus isolate 10 after 16 hrs by broth micro dilution method; assay type: functional; details: isolate 10, 16 h; how it was run: as §1
Staphylococcus aureus [3] = assay: Antibacterial activity against Staphylococcus aureus ATCC 25923 after 16 hrs by broth micro dilution method; assay type: functional; details: ATCC 25923, 16 h; how it was run: as §1
Escherichia coli = assay: Antibacterial activity against Escherichia coli RFM795 harboring lptD gene mutant after 16 hrs by broth micro dilution method; assay type: functional; details: RFM795, 16 h; how it was run: as §1
Staphylococcus aureus [4] = assay: Antibacterial activity against methicillin-sensitive Staphylococcus aureus UAMS-1 after 16 hrs by broth micro dilution method; assay type: functional; details: UAMS-1, 16 h; how it was run: as §1
Staphylococcus aureus [5] = assay: Antibacterial activity against methicillin-resistant Staphylococcus aureus LAC JE2 after 16 hrs by broth micro dilution method; assay type: functional; details: LAC JE2, 16 h; how it was run: as §1
Staphylococcus aureus [6] = assay: Antibacterial activity against vancomycin-intermediate Staphylococcus aureus Mu50 after 16 hrs by broth micro dilution method; assay type: functional; details: Mu50, 16 h; how it was run: as §1
HepG2 = assay: Cytotoxicity against human HepG2 cells at <= 64 ug/ml by MTT assay; assay type: cell-based
How it was run: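 HepG2 human hepatocellular carcinoma cells; colorimetric MTT cell proliferation assay; compound tested at final concentrations up to 64 μg/mL.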

[7] = biological target: T1, UDP-N-acetylglucosamine 1-carboxyvinyltransferase 1 (Staphylococcus aureus subsp. aureus N315) (UniProt P84058); assay: Inhibition of GST-tagged Staphylococcus aureus MurA expressed in Escherichia coli BL21(DE3) cells assessed as reduction in EP-UDP-GlcNAc production at 650 uM preincubated with UDP-GlcNAc and enzyme for 10 mins followed by PEP addition measured after 3 hrs by HPLC analysis
T1 sequence (whole entry): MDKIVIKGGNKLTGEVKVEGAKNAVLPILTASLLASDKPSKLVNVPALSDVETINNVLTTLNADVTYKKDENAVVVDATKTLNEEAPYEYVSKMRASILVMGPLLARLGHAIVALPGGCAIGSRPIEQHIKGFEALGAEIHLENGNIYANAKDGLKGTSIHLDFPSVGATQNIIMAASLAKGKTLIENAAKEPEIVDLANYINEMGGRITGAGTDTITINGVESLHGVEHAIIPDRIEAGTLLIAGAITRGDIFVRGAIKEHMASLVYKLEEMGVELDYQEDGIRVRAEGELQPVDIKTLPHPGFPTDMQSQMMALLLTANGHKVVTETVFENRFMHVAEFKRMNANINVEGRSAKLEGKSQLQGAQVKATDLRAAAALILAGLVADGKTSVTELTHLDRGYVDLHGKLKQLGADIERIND
How it was run: (§2)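 Tag-cleaved S. aureus MurA, 1.0 μg. Preincubated 10 min on ice with 650 μM compound plus 400 μM PEP or 400 μM UDP-GlcNAc. Reaction started with 600 μM of the other substrate, then run 3 h at room temperature in triple replicates. UDP-GlcNAc and EP-UDP-GlcNAc separated by anion-exchange HPLC.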

[8] = biological target: T1, UDP-N-acetylglucosamine 1-carboxyvinyltransferase 1 (Staphylococcus aureus subsp. aureus N315); assay: Inhibition of GST-tagged Staphylococcus aureus MurA expressed in Escherichia coli BL21(DE3) cells assessed as reduction in EP-UDP-GlcNAc production at 650 uM preincubated with PEP and enzyme for 10 mins followed by UDP-GlcNAc addition measured after 3 hrs by HPLC analysis; how it was run: as §2
[9] = biological target: T2, UDP-N-acetylglucosamine 1-carboxyvinyltransferase 1 (Staphylococcus aureus subsp. aureus N315, UniProt P84058); assay: Inhibition of GST-tagged Staphylococcus aureus MurA expressed in Escherichia coli BL21(DE3) cells preincubated with PEP and enzyme for 10 mins followed by UDP-GlcNAc addition measured after 3 hrs by HPLC analysis
T2 sequence (P84058 whole entry): T1 sequence (whole entry)
How it was run: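 Purified S. aureus MurA (GST tag cleaved off by PreScission protease, 350 nM) was preincubated 10 min with 300 μM PEP and albocycline (0–5000 μM) in 50 mM Tris, 2 mM KCl at 25 °C, in triplicate. UDP-GlcNAc was then added and the reaction run 3 h at room temperature. UDP-GlcNAc and EP-UDP-GlcNAc were separated by MonoQ anion-exchange HPLC with an ammonium bicarbonate gradient. Percent inhibition came from relative peak areas, and IC50 from a nonlinear dose-response fit.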

[10] = biological target: UDP-N-acetylglucosamine 1-carboxyvinyltransferase (Escherichia coli K-12) (UniProt P0A749); assay: Inhibition of GST-tagged Escherichia coli MurA expressed in Escherichia coli BL21(DE3) cells preincubated with PEP and enzyme for 10 mins followed by UDP-GlcNAc addition measured after 3 hrs by HPLC analysis
UDP-N-acetylglucosamine 1-carboxyvinyltransferase (Escherichia coli K-12), sequence (P0A749 whole entry): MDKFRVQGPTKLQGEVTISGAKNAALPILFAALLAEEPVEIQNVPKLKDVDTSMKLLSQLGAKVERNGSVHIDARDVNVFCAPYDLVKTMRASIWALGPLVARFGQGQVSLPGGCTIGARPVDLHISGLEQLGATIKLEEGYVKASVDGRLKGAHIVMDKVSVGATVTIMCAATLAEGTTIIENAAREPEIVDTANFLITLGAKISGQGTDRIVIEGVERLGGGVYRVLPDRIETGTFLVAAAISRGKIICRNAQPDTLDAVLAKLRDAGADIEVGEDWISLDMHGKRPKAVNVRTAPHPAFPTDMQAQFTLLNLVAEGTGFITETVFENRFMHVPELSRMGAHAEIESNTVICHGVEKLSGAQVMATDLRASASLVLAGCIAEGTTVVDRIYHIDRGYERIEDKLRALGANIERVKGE
How it was run: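 GST-tagged enzyme, GST removed by PreScission protease after glutathione affinity capture. Conditions: 50 mM Tris, 2 mM KCl, room temperature (25 °C), in triplicate. Enzyme preincubated 10 min with PEP and compound, then UDP-GlcNAc added. Substrate and product separated by MonoQ anion-exchange HPLC with an ammonium bicarbonate gradient. Percent inhibition taken from UDP-GlcNAc/EP-UDP-GlcNAc peak areas.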

Staphylococcus aureus [11] = assay: Antibacterial activity against methicillin-resistant Staphylococcus aureus; assay type: functional; how it was run: as §1
[12] = biological target: T2, UDP-N-acetylglucosamine 1-carboxyvinyltransferase 1; assay: Inhibition of Staphylococcus aureus MurA assessed as reduction in [3H]GlcNAc uptake
[13] = tested on: UDP-N-acetylglucosamine 1-carboxyvinyltransferase 2 (Staphylococcus aureus); assay: Inhibition of GST-tagged Staphylococcus aureus MurZ expressed in Escherichia coli BL21(DE3) cells preincubated with PEP and enzyme for 10 mins followed by UDP-GlcNAc addition measured after 3 hrs by HPLC analysis

Structure (SMILES): CN[C@H](CC(C)C)C(=O)N[C@H]1C(=O)N[C@@H](CC(N)=O)C(=O)N[C@H]2C(=O)N[C@H]3C(=O)N[C@H](C(=O)N[C@H](C(=O)O)c4cc(O)cc(O)c4-c4cc3ccc4O)[C@H](O)c3ccc(c(Cl)c3)Oc3cc2cc(c3O[C@@H]2O[C@H](CO)[C@@H](O)[C@H](O)[C@H]2O[C@H]2C[C@](C)(N)[C@H](O)[C@H](C)O2)Oc2ccc(cc2Cl)[C@H]1O [VANCOMYCIN]
- MIC (Staphylococcus aureus [1]): > 64 µg/mL
- MIC (Staphylococcus aureus [2]): > 64 µg/mL

Structure (SMILES): CO[C@H]1/C=C/[C@@](C)(O)/C=C/C(=O)O[C@H](C)[C@@H](C)CC/C=C/1C
- MIC (Staphylococcus aureus [3]): 1 µg/mL (≈ 3.24 µM)
- MIC (Escherichia coli): > 256 µg/mL
- MIC (Staphylococcus aureus [4]): 0.5 µg/mL (≈ 1.62 µM)
- MIC (Staphylococcus aureus [5]): 2 µg/mL (≈ 6.48 µM)
- MIC (Staphylococcus aureus [6]): 2 µg/mL (≈ 6.48 µM)
- MIC (Staphylococcus aureus [1]): 4 µg/mL (≈ 13 µM)
- MIC (Staphylococcus aureus [2]): 1 µg/mL (≈ 3.24 µM)
- Activity (HepG2): Non-Toxic
- inhibition [7]: inactive
- inhibition [8]: Active
- IC50 [9]: 480 µM
- inhibition [10]: inactive
- MIC (Staphylococcus aureus [11]): 0.5 to 1 µg/mL (≈ 1.62 to 3.24 µM)
- IC50 [12]: 112 µM
- inhibition [13]: inactive

Structure (SMILES): C[C@@H]1O[C@@H]1P(=O)(O)O [FOSFOMYCIN]
- MIC (Staphylococcus aureus [3]): 32 µg/mL (≈ 232 µM)
- MIC (Escherichia coli): 1 µg/mL (≈ 7.24 µM)
